Autophagy HCS: modulators of autophagy; MEF GFP-LC3 puncta imaging; test concentration mostly 10 µM; calls only at 10 µM (by protocol); 190,000 compounds, 0.98% hits;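 active = percentage of spot-positive cells more than 3 SD above its plate mean, without a fluorescence outlier flag or 80% toxicity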;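 note: spot-positive cell cutoff set from DMSO-treated cells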
MT stabilize HCS: microtubule stabilization, imaging screen | % tubulin-high responders, % at 10 µM | 200,000 compounds, 0.83% hits | HeLa tubulin immunostaining HCS, 24 h; share of cells brighter than vehicle mean+2SD | AID 2205;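 active = plate Z-score above 3 for both tubulin-high and condensed-nucleus cell shares, with cell loss under 80%, at 10 µM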;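 note: anti alpha tubulin signal scored within the nucleus-defined area of each cell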
Hsp70 activator: transcriptional activators of Hsp70; HeLa Hsp70 promoter luciferase reporter, luminescence; scaled: vehicle 0, proteasome-inhibitor control 100%; activation, % at 10 µM; 200,000 compounds, 0.04% hits; AID 1203;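 active = activation above the mean across all tested compounds plus 3 SD, cutoff set per campaign, cut at about 5.5% in these data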;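 note: 100% = MG132 at 30 µM as the positive control and 0% = DMSO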
Dynein cargo inh: dynein cargo transport inhibition | 3617.4 mouse cells, GR-EGFP nuclear translocation imaging; test concentration mostly 20 µM; stimulated with dexamethasone, 1 µM; active compounds read low | z-score, hits read low | 220,000 compounds, 0.47% hits | AID 1381;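 active = plate z-score of nuclear minus cytoplasmic receptor signal below a set negative limit, without overly bright fluorescence or cell loss, cut at about -3.5 in these data, passing the limit was not always enough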;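 note: z-score of nuclear minus cytoplasmic ring GR-EGFP intensity difference per well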
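Buffer or medium – tet-free medium with charcoal-stripped serum · Signal – automated 10x imaging of fixed Hoechst-stained cells · Also added – dexamethasone agonist, 1.0 µM final, for 30 min · Incubation – induction 48 h, compound 1 h, agonist 30 min · Read-out – GR-EGFP nuclear translocation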
bCat nuc transl: beta-catenin nuclear translocation modulation; HeLa beta-catenin nuclear translocation, immunofluorescence imaging; 190,000 compounds, 0.3% hits; nuclear translocation activity, % at 5 µM;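 active = nuclear translocation activity above 50% at 5 µM, with a well cell count of 50 or more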;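 note: per-cell ratio of nuclear to cytoplasmic median beta-catenin stain intensity; plate controls were DMSO negative control for no effect and GSK-3 inhibitor IX positive control for full effect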
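Assay system: human HeLa cells, native beta-catenin; doses: 5 µM primary, 0.02–20 µM confirmation; incubation: compound treatment 24 h, 37°C, 5% CO2; technique: fluorescence imaging of beta-catenin antibody stain plus DAPI; measure: % activation, nuclear-to-cytoplasmic median beta-catenin signal ratio per cell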
* marks the source's active call; other numbers are inactive results; i = inactive; nt = no result given; + = active, no number. Shown are actives, neighbours in structure and some others; about 2.1% of the full set was active somewhere.

SMILES | Autophagy HCS | MT stabilize HCS | Hsp70 activator | Dynein cargo inh | bCat nuc transl
COCCCN1CN(S(=O)(=O)c2ccc(Cl)cc2)c2nc3ccccc3nc21 | i | 3.3 | 0.1 | 0.0198 | -2.2
COc1cccc(C2=CC(c3cccc(OC)c3OC)n3nnnc3N2)c1 (stereo not drawn) | i | 22.6* | 0.0 | -0.365 | -0.1
COc1ccc2[nH]c(=O)c(CN(Cc3cccs3)Cc3nnnn3C(C)(C)C)cc2c1 | i | 2.6 | -0.4 | -0.00999 | -1.4
Cc1cc(C)cc(C(=O)NC(=S)Nc2ccc(Cc3ccncc3)cc2)c1 | i | 12.0* | -0.5 | -0.643 | -1.8
Cc1ccc(S(=O)(=O)NCCC(=O)Nc2nnc(C3CC3)s2)cc1C | i | 5.5 | -0.3 | 1.99 | -6.8
O=C(NC1CCCCC1)c1ccc(S(=O)(=O)c2ccccc2)cc1 | i | 1.0 | 0.0 | -0.466 | 3.7
COc1ccc(CNS(=O)(=O)c2ccccc2Br)cc1 | nt | nt | nt | 0.309 | -0.2
COc1ccc(CNCC(=O)Nc2ccccc2-n2cccc2)cc1 | i | 33.0* | -0.1 | 0.109 | 43.1
Cc1ccc(NC(=O)/C=C/c2ccc(Cl)cc2)nc1 | i | 20.6* | -0.1 | -0.462 | 7.3
CC(=O)c1ccc(OCCCC(=O)n2nnc3ccccc32)cc1 | + | 2.5 | -0.2 | 2.51 | 1.2
CCN(CC)S(=O)(=O)c1ccc(C(=O)/C=C/c2ccc(-c3ccc([N+](=O)[O-])cc3)o2)cc1 | nt | nt | nt | -2.24 | 0.9
CCCCCCCCCCCCCCCC[n+]1cccc(C(=O)N(CC)CC)c1 | i | 27.3 | -0.4 | -5.07* | 4.9
CCOC(=O)C1=C(C)N=c2s/c(=C\c3ccc(OC(C)=O)c(OCC)c3)c(=O)n2C1/C=C/c1ccccc1 (stereo not drawn) | + | 2.5 | -0.3 | -2.12 | 2.7
COCCOC(=O)c1[nH]c2c(c1C)C(=O)CC(c1ccc(F)cc1)C2 (stereo not drawn) | i | 21.5* | -0.3 | 0.668 | 77.6*
CCCCCCCC[n+]1cccc(C(=O)N(CC)CC)c1 | i | 2.7 | 0.0 | 0.211 | nt
CCN(CC)c1ccc(/C=C/C(=O)C2C(=O)C=C(C)OC2=O)cc1 (stereo not drawn) | + | 4.0 | -0.2 | -2.66 | 3.9
CC(C)c1ccc(N2C(=O)CC(Sc3ncn[nH]3)C2=O)cc1 (stereo not drawn) | i | 0.9 | -0.3 | 0.814 | nt
COc1cc(O)c(C(CCN2CCOCC2)c2cc(OC)c(OC)c(OC)c2)c(OC)c1 (stereo not drawn) | nt | nt | nt | 0.813 | -0.1
c1ccc(-n2ncc3c(NCCCN4CCOCC4)ncnc32)cc1 | i | 2.1 | -0.1 | -0.559 | 1.0
CCOc1ccc2[nH]c(=O)c(CN(Cc3cccs3)Cc3nnnn3C(C)(C)C)cc2c1 | i | 32.6* | 0.0 | 1.19 | -3.7
N#C/C(=C/c1ccc(Br)o1)C(N)=S | nt | nt | nt | -4.14* | -0.2
O=C(CCCN=C1NS(=O)(=O)c2ccccc21)OCc1cc([N+](=O)[O-])cc2c1OCOC2 | + | 5.3 | 0.0 | 0.0473 | -2.2
CCOC(=O)c1cn2nc(Oc3cccc(C(F)(F)F)c3)ccc2n1 | nt | nt | nt | -0.411 | 0.5
CC(C)Cn1cc(F)c(=O)n(CC(C)C)c1=O | i | 2.5 | -0.1 | -0.744 | 0.8
COCCOn1c(SCCOC)nc2ccccc2c1=O | nt | nt | nt | 0.609 | -2.7
SMILES | Autophagy HCS | MT stabilize HCS | Hsp70 activator | Dynein cargo inh | bCat nuc transl
CC(C)Cn1cnc2c(c(-c3ccccc3)c(-c3ccccc3)n2Cc2ccco2)c1=N | + | 1.7 | -0.3 | -1.24 | nt
COc1ccc2c(c1)c(=O)c(C(=O)c1ccccc1)cn2Cc1ccccc1 | i | 17.1* | -0.1 | 2.07 | -0.7
CCOC(=O)c1c(-c2ccc(C)o2)csc1NC(=O)CN1CCN(CC)CC1 | i | 2.7 | -0.3 | -2.11 | 0.1
Clc1ccc(-n2ncc3c(NCCCn4ccnc4)ncnc32)cc1 | i | 1.3 | 0.0 | 0.138 | -3.1
O=S(=O)(c1ccc(Br)s1)N1CCNCC1 | nt | nt | nt | 0.199 | 1.3
N#Cc1ccc(S(=O)(=O)N2CCc3[nH]c4ccc(F)cc4c3C2)cc1 | nt | nt | nt | -0.533 | 0.5
Cc1c(C=N)c(O)n(C)c(=O)c1C#N | nt | nt | nt | -0.676 | 0.1
CC(C)(C)c1ccc(CSc2nnc(-c3ccccn3)n2Cc2ccco2)cc1 | i | 1.0 | 0.0 | -1.34 | -1.3
CC(=O)Nc1cccc(NC(=O)CSc2ccc(-c3cccnc3)nn2)c1 | + | 1.6 | -0.1 | 0.98 | 0.6
C[C@@H](NC(=O)c1coc(=O)c(Br)c1)c1ccccc1 | i | 4.2 | -0.1 | -1.85 | 49.8
CC(C)(C)c1ccc(NC(=O)Nc2ccc3ccccc3n2)cc1 | nt | nt | nt | -0.26 | -0.5
Nc1[nH]ncc1-c1ccc(Cl)cc1 | + | 2.3 | 0.0 | -0.151 | -1.6
CCn1c2ccccc2c2cc(NC(=O)c3cccc(OC)c3)ccc21 | i | 30.8* | 0.0 | -0.285 | -1.4
CCN(CCn1cccn1)C(=O)CC1C(=O)NCCN1Cc1ccc(OC)c(OC)c1 (stereo not drawn) | + | 2.2 | -0.2 | 0.0767 | 0.4
COc1ccc(/C=N/Nc2cc(N3CCCC3)nc(N3CCCC3)n2)cc1 | + | 1.9 | -0.3 | -0.698 | -0.2
O=C1CC(c2ccc(F)cc2)CC2=C1C=Nc1ccccc1N2 (stereo not drawn) | i | 1.6 | -0.3 | -1.43 | 0.3
CCN(CC)c1ccc(C=C2C(=O)OC(c3ccccc3)OC2=O)cc1 (stereo not drawn) | i | 2.4 | 0.0 | -0.373 | 1.8
CCOc1ccccc1NC(=O)CN(c1ccc(OC)cc1)S(=O)(=O)c1c(C)noc1C | + | 17.5* | -0.1 | 0.483 | 1.9
COC(=O)CCC(=O)Nc1sc(C)c(C)c1C(N)=O | i | 2.8 | -0.1 | -0.65 | 1.7
Cc1ncc([N+](=O)[O-])n1Cc1ccc(Br)cc1 | i | 2.2 | 0.4 | -1.13 | -0.3
O=C(N1CCN(c2ccccn2)CC1)N1c2ccccc2Sc2ccccc21 | i | 30.9* | -0.1 | 0.83 | 4.0
Cc1nc(NC(=O)c2ccccc2)sc1Cc1ccc2c(c1)OCO2 | i | 11.2* | -0.3 | -0.0896 | nt
Oc1nc(Nc2cccc(Cl)c2)sc1/C=C1\C=Nc2ccccc21 | i | 18.3* | -0.1 | 0.156 | 1.0
Cc1ccc(NNC(=O)c2ccno2)c(C)c1 | nt | nt | nt | 0.561 | 4.8
COc1cccc(-n2nnnc2SCC(=O)Nc2ccc(C(C)=O)cc2)c1 | i | 5.0 | 0.1 | -0.0569 | 2.0
Fc1ccc(Br)cc1C1C=C(c2cccnc2)Nc2ncnn21 (stereo not drawn) | i | 18.2* | -0.1 | 1.1 | nt
Cc1ccc(S(=O)(=O)NCc2ccc(C(=O)NCCN(Cc3ccccc3)C(C)C)cc2)cc1 | i | 2.9 | -0.3 | 2.61 | -0.1
CCOC(=O)c1c(C)[nH]c(C(=O)OCC(=O)Nc2cc(Cl)ccc2OC)c1C | i | 13.0 | -0.4 | -0.24 | 1.8
